These results are taken from ChEMBL document CHEMBL3826882, “Discovery of 1-((2R,4aR,6R,7R,7aR)-2-Isopropoxy-2-oxidodihydro-4H,6H-spiro[furo[3,2-d][1,3,2]dioxaphosphinine-7,2'-oxetan]-6-yl)pyrimidine-2,4(1H,3H)-dione (JNJ-54257099), a 3'-5'-Cyclic Phosphate Ester Prodrug of 2'-Deoxy-2'-Spirooxetane Uridine Triphosphate Useful for HCV Inhibition” (J Med Chem, 2016).

The subject of data set [1] is Hepatocyte. Nature of the data set: Drug metabolism in human hepatocytes assessed as ((4R,5R,7R,8R)-5-(2,4-dioxo-3,4-dihydropyrimidin-1(2H)-yl)-8-hydroxy-1,6-dioxaspiro[3.4]octan-7-yl)methyl dihydrogen phosphate formation in presence of pan-CYP inhibitor 1-ABT by LC-MS/MS analysis. The class given is ADME, cell-based.
Data set [2] is described as follows: AUC (0 to infinity) in rat plasma at 50 mg/kg, po. The class given is ADME, organism-based. The arrangement: dose 50 mg/kg, time infinity, route oral. In short, it runs like this: (§1)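 Oral dose 50 mg/kg, formulated in 20% HP-β-cyclodextrin. Prodrug and triphosphate were measured in plasma and liver (ng/mL or ng/g). Parameters derived were Cmax, tmax, AUC0-last, AUC0-inf and t1/2. Some prodrug data come from two independent studies.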

The nature of data set [3]: Cmax in mouse plasma at 50 mg/kg, po. The class given is ADME, organism-based. The arrangement: dose 50 mg/kg, route oral.
Data set [4] in a line: Prodrug conversion in dog cryopreserved hepatocytes assessed as 2'-deoxy-2'-spirooxetane uridine triphosphate level per million cells at 10 uM after 8 hrs by LC-MS/MS analysis. Type of data set: ADME, cell-based, Canis lupus familiaris, Hepatocyte. In short, it runs like this: (§2)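 Plated cryopreserved hepatocytes (study B) incubated with 10 µM unlabeled prodrug for 2, 8 or 24 h. Triphosphate measured in cell lysates and expressed as pmol/million hepatocytes. Quantification limit 2 ng/10^6 cells.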

In data set [5] the test system is Plasma. The data set is described as follows: Tlast in mouse plasma at 50 mg/kg, po. The class given is ADME, organism-based. The conditions noted are these: in vivo. In short, it runs like this: (§3)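 Single oral dose of 50 mg/kg formulated in 20% HP-β-cyclodextrin. Prodrug and its triphosphate were measured in plasma and liver (ng/mL or ng/g) over time, and Cmax, tmax, AUC, tlast and t1/2 were derived. For some analytes, data from two independent studies are reported.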

Data set [6] can be described thus: Half life in dog plasma at 50 mg/kg, po. Type of data set: ADME, organism-based, Canis lupus familiaris. In short, it runs like this:
(§4)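 Single oral dose of 50 mg/kg in 20% HP-β-cyclodextrin. Prodrug and triphosphate measured in plasma and liver over time (tlast 6–30 h). Half-life, Cmax, tmax and AUC0-last derived; liver/plasma ratio taken from AUC0-last. Prodrug data pooled from two independent studies.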

In data set [7] the test system is Hepatitis C virus. The data set is described as follows: Antiviral activity against HCV genotype 3a infected in homozygous cDNA-uPA chimeric SCID mouse bearing humanized hepatocytes assessed as reduction in HCV RNA level in serum administered through oral gavage twice daily daily for 7 days by RT-PCR method. To be noted: Hepacivirus hominis, Hepatocyte. The class given is functional, organism-based. In short, it runs like this:
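Male chimeric SCID cDNA-uPA+/+ mice with human hepatocyte liver (≥70% replacement by blood human albumin) and serum HCV RNA >1.0×10^6 copies/mL the week before dosing. Oral gavage for 7 days in 20% HP-β-CD, 50-200 mg/kg QD or BID. Serum sampled pre-dose on days 1, 2, 3, 5 and 7. Real-time PCR; mean change in log10 copies/mL, day 7 vs day 1 pre-dose.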

The nature of data set [8]: Tmax in mouse plasma at 50 mg/kg, po. Type of data set: ADME, organism-based. In short, it runs like this:
as §3

Data set [9] relates to Hepatitis C virus. The data set is described as follows: Antiviral activity against HCV genotype 1b infected in human HuH7 cells assessed as inhibition of viral replication after 3 days by luciferase reporter gene assay. The class given is functional, organism-based, Hepacivirus hominis. To be noted: Huh-7, 72 h. In short, it runs like this: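 HCV 1b subgenomic luciferase replicon (Huh7-luc, clone ET, adaptive mutations E1202G, T1280I, K1846T). 2,500 cells were incubated with compound over a 9-point, 1/4 dilution series for 3 days. Replication was read as luciferase activity.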

The target of data set [10] is CYP3A4 (Homo sapiens, UniProt P08684). Nature of the data set: Drug metabolism in baculovirus infected insect cell microsomes expressing human CYP3A4 assessed as CYP3A4-mediated half life at 22.7 uM. The class given is ADME. In short, it runs like this: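 Incubation at 22.7 µM with human CYP3A4 supersomes. Intrinsic clearance (µL/min.pmol P450) and half-life (min) were determined.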

Data set [11] deals with Hepatocyte. The data set is described as follows: Prodrug conversion in human hepatocytes assessed as 2'-deoxy-2'-spirooxetane uridine triphosphate formation in presence of CYP2C8 and CYP2C9 inhibitor montelukast by LC-MS/MS analysis. Type of data set: ADME, cell-based.
Data set [12] has as its system Hepatocyte. The data set is described as follows: Prodrug conversion in rat cryopreserved hepatocytes assessed as 2'-deoxy-2'-spirooxetane uridine triphosphate level per million cells at 10 uM after 8 hrs by LC-MS/MS analysis. The class given is ADME, cell-based. In short, it runs like this: as §2
A short description of data set [13]: AUC (0 to infinity) in mouse plasma at 50 mg/kg, po. Type of data set: ADME, organism-based. The arrangement: dose 50 mg/kg, route oral, time infinity. In short, it runs like this: as §1
Data set [14] concerns Liver. Nature of the data set: Cmax in mouse liver assessed as 2'-deoxy-2'-spirooxetane uridine triphosphate at 50 mg/kg, po. The class given is ADME, organism-based. The arrangement: dose 50 mg/kg, route oral. To be noted: in vivo.
Data set [15] in a line: Ratio of AUC (0 to last) in rat liver to AUC (0 to last) in rat plasma. Type of data set: ADME. In short, it runs like this: as §4
Data set [16] deals with Hepatocyte. Nature of the data set: Prodrug conversion in human hepatocytes assessed as 2'-deoxy-2'-spirooxetane uridine triphosphate formation in presence of CYP3A4 inhibitor ritonavir by LC-MS/MS analysis. Type of data set: ADME, cell-based.
Data set [17] in a line: Tmax in dog liver at 50 mg/kg, po. The class given is ADME, organism-based, Canis lupus familiaris. In short, it runs like this: as §3
Data set [18] can be described thus: Tmax in rat plasma at 50 mg/kg, po. The class given is ADME, organism-based. In short, it runs like this:
as §3

The subject of data set [19] is Hepatocyte. Nature of the data set: Drug metabolism in human primary hepatocyte supernatant assessed as 1-[(4aR,6R,7R,7aR)-2-hydroxy-2-oxidodihydro-4H-spiro[furo[3,2-d][1,3,2]dioxaphosphinine-7,2'-oxetan]-6-yl]pyrimidine-2,4(1H,3H)-dione formation at 2 to 62.5 uM after 4 to 24 hrs using radiolabelled compound by HPLC analysis. Type of data set: ADME, cell-based. To be noted: hepatocytes. In short, it runs like this:
(§5)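 Fresh primary hepatocyte cultures incubated with tritiated prodrug (5'-[3H]) at 2 and 62.5 µM for 4 and 24 h. Supernatants taken after protein precipitation and profiled by HPLC with radioactivity detection. Cell lysates profiled for metabolites by radio-LC. Cyclic monophosphate also measured by LC/MS/MS.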

Data set [20] concerns Hepatocyte. Nature of the data set: Drug metabolism in human primary hepatocyte supernatant assessed as 1-((4R,5R,7R,8R)-8-hydroxy-7-(hydroxymethyl)-1,6-dioxaspiro[3.4]octan-5-yl)pyrimidine-2,4(1H,3H)-dione formation at 2 to 62.5 uM after 4 to 24 hrs using radiolabeled compound by HPLC analysis. Type of data set: ADME, cell-based. To be noted: hepatocytes. In short, it runs like this:
as §5

The test system of data set [21] is Hepatocyte. Nature of the data set: Drug metabolism in rat primary hepatocyte supernatant assessed as 1-[(4aR,6R,7R,7aR)-2-hydroxy-2-oxidodihydro-4H-spiro[furo[3,2-d][1,3,2]dioxaphosphinine-7,2'-oxetan]-6-yl]pyrimidine-2,4(1H,3H)-dione formation at 2 to 62.5 uM after 4 to 24 hrs using radiolabelled compound by HPLC analysis. The class given is ADME, cell-based. To be noted: hepatocytes. In short, it runs like this: as §5

Data set [22] deals with Hepatocyte. The data set is described as follows: Prodrug conversion in rat primary hepatocytes assessed as 2'-deoxy-2'-spirooxetane uridine triphosphate level per million cells at 2 uM after 24 hrs using radiolabelled compound by LC-MS/MS analysis. Type of data set: ADME, cell-based. In short, it runs like this:
(§6)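 Study A: fresh primary hepatocyte cultures from mouse, rat, dog and human incubated with tritiated prodrug at 2 or 62.5 µM for 4 or 24 h. Triphosphate in cell lysates reported as pmol/million hepatocytes. Duplicate or single measurements.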

In data set [23] the test system is Hepatocyte. Nature of the data set: Prodrug conversion in mouse primary hepatocytes assessed as 2'-deoxy-2'-spirooxetane uridine triphosphate level per million cells at 2 uM after 24 hrs using radiolabelled compound by LC-MS/MS analysis. Type of data set: ADME, cell-based. In short, it runs like this: as §6
The test system of data set [24] is Hepatocyte. The data set is described as follows: Prodrug conversion in rat primary hepatocytes assessed as 2'-deoxy-2'-spirooxetane uridine triphosphate level per million cells at 62.5 uM after 24 hrs using radiolabelled compound by LC-MS/MS analysis. Type of data set: ADME, cell-based. In short, it runs like this:
as §6

The subject of data set [25] is Hepatocyte. Nature of the data set: Drug metabolism in rat primary hepatocyte supernatant assessed as 1-((4R,5R,7R,8R)-8-hydroxy-7-(hydroxymethyl)-1,6-dioxaspiro[3.4]octan-5-yl)pyrimidine-2,4(1H,3H)-dione formation at 2 to 62.5 uM after 4 to 24 hrs using radiolabeled compound by HPLC analysis. Type of data set: ADME, cell-based. To be noted: hepatocytes. In short, it runs like this:
as §5

Data set [26] in a line: Prodrug conversion in dog primary hepatocytes assessed as 2'-deoxy-2'-spirooxetane uridine triphosphate level per million cells at 62.5 uM after 4 hrs using radiolabelled compound by LC-MS/MS analysis. Type of data set: ADME, cell-based, Canis lupus familiaris, Hepatocyte. In short, it runs like this:
as §6

CYP3A4, sequence (P08684 whole entry): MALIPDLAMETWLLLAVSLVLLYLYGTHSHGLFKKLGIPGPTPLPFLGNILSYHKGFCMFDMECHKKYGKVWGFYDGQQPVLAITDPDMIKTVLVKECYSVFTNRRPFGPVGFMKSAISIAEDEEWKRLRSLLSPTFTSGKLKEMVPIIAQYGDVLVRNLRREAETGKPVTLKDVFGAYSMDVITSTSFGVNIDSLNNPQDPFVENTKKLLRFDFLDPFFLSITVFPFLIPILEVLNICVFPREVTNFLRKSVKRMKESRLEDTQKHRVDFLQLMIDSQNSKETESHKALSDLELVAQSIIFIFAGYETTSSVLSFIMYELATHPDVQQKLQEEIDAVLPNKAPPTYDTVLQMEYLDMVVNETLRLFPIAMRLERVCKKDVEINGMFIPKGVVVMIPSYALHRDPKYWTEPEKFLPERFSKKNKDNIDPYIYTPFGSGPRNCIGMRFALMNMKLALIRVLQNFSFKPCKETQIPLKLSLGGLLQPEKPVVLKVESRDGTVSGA

`CC(C)O[P@@]1(=O)OC[C@H]2O[C@@H](n3ccc(=O)[nH]c3=O)[C@@]3(CCO3)[C@@H]2O1`: the Drug metabolism entry is listed as “metabolite_notdetected” in data set [1]; 0.004 pmol in data set [4]; “metabolite_detected” in data set [11]; 0.308 pmol in [12]; “metabolite_notdetected” in data set [16]. Also, the AUC(0-inf) in [2] is 7440 ng·h/mL; in data set [13], 2620 ng·h/mL. Moreover, the figures for the Cmax in data set [3] and in data set [14] were 851 ng/mL and 13633 ng/g, respectively. Moreover, the Tlast in [5] was 24 h. In addition, in [6], the half-life was 438 min. For the same compound, the Activity entry in data set [7] is “Dose-dependent effect”. Besides, the Tmax in data set [8] amounted to 30 min; in [17], 1 h; in data set [18] it was 30 min. Also, in data set [9], the EC50 is greater than 100 µM. Further, the half-life at 22.7 µM in data set [10] amounted to 131 min. For the same compound, in [15], the Kp was found to be 0.34.
Regarding `[3H]C1O[P@](=O)(OC(C)C)O[C@@H]2[C@@H]1O[C@@H](n1ccc(=O)[nH]c1=O)[C@@]21CCO1` (stereo partly specified), the Drug metabolism entry is given as “metabolite_detected” in data set [19]; “metabolite_detected” in [20]; “metabolite_detected” in data set [21]; 0.027 pmol in data set [22]; 0.049 pmol in [23]; 0.39 pmol in data set [24]. Besides, the Drug metabolism result in [25] is given as “metabolite_detected”; in data set [26], 0.035 pmol.
